Reference: ChEMBL document CHEMBL1132226, “1,2,5-Oxadiazole N-oxide derivatives and related compounds as potential antitrypanosomal drugs: structure-activity relationships” (1999)

What follows are molecules tested on Trypanosoma cruzi (assay: (§1) The compound was tested in vitro for antitrypanosomal activity against Trypanosoma cruzi epimastigotes at a dose of 25 uM).
Format: functional
Summary of the method: (§2)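 T. cruzi Tulahuen 2 epimastigotes were grown at 28 °C in axenic BHI-tryptose medium with 10% fetal calf serum. Inocula came from a 10-day stationary culture, starting at 1 × 10⁶ cells/mL. Compound was added from a DMSO stock before inoculation, with final DMSO ≤0.4%; controls had 0.4% DMSO and no drug. Growth was read as A600 daily. Percent inhibition = {1 − [(Ap − A0p)/(Ac − A0c)]} × 100, using day-5 versus day-0 absorbances. Values are the mean of three experiments.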

Row | SMILES | inhibition at 25 µM [%]
1 | CCCCCCNC(=O)c1ccc2nonc2c1 | 10
2 | CCCCNC(=O)c1ccc2nonc2c1 | 0

Each molecule was assayed on Trypanosoma cruzi (assay: as §1).

Row | SMILES | inhibition at 25 µM [%]
3 | CC1CS(=O)(=O)CCN1/N=C/c1ccc([N+](=O)[O-])o1 (stereo not drawn) [NIFURTIMOX] | 100

Each molecule was assayed on Trypanosoma cruzi (assay: In vitro antitrypanosomal activity against Trypanosoma cruzi epimastigotes at dose 25 uM).
Format: functional
Summary of the method: as §2

Row | SMILES | inhibition at 25 µM [%]
4 | Cc1c(CNCCCN2CCCCC2)no[n+]1[O-] | 0
5 | CCCCNC(=O)NNCc1ccc2no[n+]([O-])c2c1 | 55
6 | CCCCCCNC(=O)N/N=C/c1no[n+]([O-])c1C | 3
7 | CCCCNC(=O)N/N=C/c1ccc2c(c1)[n+]([O-])c(C)c(C)[n+]2[O-] | 0
8 | CCCCNC(=O)c1ccc2no[n+]([O-])c2c1 | 90
9 | O=C(NCCCN1CCOCC1)c1ccc2no[n+]([O-])c2c1 | 19
10 | CCCCCCNC(=O)N/N=C/c1ccc2no[n+]([O-])c2c1 | 55
11 | CCCCCCNC(=O)c1ccc2no[n+]([O-])c2c1 | 79
12 | CN(C)CCCNC(=O)N/N=C/c1ccc2no[n+]([O-])c2c1 | 11
13 | CCCCNC(=O)N/N=C/c1ccc2c(c1)[n+]([O-])c(C#N)c(N)[n+]2[O-] | 17
14 | [O-][n+]1onc(-c2ccccc2)c1CNCCCN1CCOCC1 | 38
15 | CCN(CC)CCCNC(=O)c1ccc2no[n+]([O-])c2c1 | 17
16 | CCCCCCNC(=O)N/N=C/c1c(-c2ccccc2)no[n+]1[O-] | 53
17 | Cc1c(CNCCCN2CCOCC2)no[n+]1[O-] | 0
18 | O=C(NCCCN1CCCCC1)c1ccc2no[n+]([O-])c2c1 | 45
19 | CCCCNC(=O)N/N=C/c1ccc2no[n+]([O-])c2c1 | 45
20 | CCCCNC(=O)N/N=C/c1ccc2nonc2c1 | 0
21 | CCCCNCc1ccc2no[n+]([O-])c2c1 | 21
22 | CN(C)CCCNC(=O)c1ccc2no[n+]([O-])c2c1 | 15
23 | CCN(CC)CCCNC(=O)N/N=C/c1ccc2no[n+]([O-])c2c1 | 8
24 | CCCCNC(=O)N/N=C/c1no[n+]([O-])c1C | 0
25 | CCCCNC(=O)N/N=C/c1c(C)[n+]([O-])c2ccccc2[n+]1[O-] | 6
26 | CCN(CC)CCCNCc1c(-c2ccccc2)no[n+]1[O-] | 22
27 | CCCCNC(=O)N/N=C/c1c(-c2ccccc2)no[n+]1[O-] | 17
28 | CCCCNC(=O)N/N=C/c1ccc2c(c1)[n+]([O-])cc[n+]2[O-] | 23
